Experimental data taken from ChEMBL document CHEMBL3271979, “Inhibition of solid tumors by nitrosoureas. 1. Lewis lung carcinoma” (1977).
Activity calls are given as the source filed them. The rule behind the calls is not given here.

Experiments:
[1] = test system: Mus musculus; assay: Antitumor activity against mouse advanced Lewis lung carcinoma allografted in BDF1 mouse assessed as complete regression of established tumor at 32 mg/kg, ip administered as single dose on 7th day post-tumor implantation; assay type: functional, organism-based; parameters: dose 32 mg/kg
How it was run: (§1)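 BDF1 mice (C57Blk/6 × DBA/2) implanted sc by trocar with about 40 mg Lewis lung tumor fragments from bacteriologically sterile donors. Advanced-disease groups held tumors of about 400 mg by day 6-7, sized by caliper (w = ab²/2). Single ip injection on day 7, in water or saline vehicle, at or below the LD10 in normal mice. Tumors measured at least twice weekly.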

[2] = Antitumor activity against mouse early Lewis lung carcinoma allografted in BDF1 mouse assessed as increase in host life span at 21 mg/kg, ip administered as single dose on 1 or 2 days post-tumor implantation; assay type: functional; settings: route intraperitoneal
How it was run: (§2)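 BDF1 mice (C57Blk/6 × DBA/2) implanted sc by trocar with ~40 mg Lewis lung tumor fragments from bacteriologically sterile donor tumors. Single ip dose on day 1 or 2, as a solution or suspension in water (CMC or gum acacia) or saline (HPC or Tween 80). Read-out is […]. Same-dose toxicity controls were run in nontumor-bearing mice.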

[3] = Antitumor activity against mouse advanced Lewis lung carcinoma allografted in BDF1 mouse assessed as increase in host life span at 21 mg/kg, ip administered as single dose on 7th day post-tumor implantation; assay type: functional; settings: route intraperitoneal; how it was run: as §1
[4] = test system: Mus musculus; assay: Antitumor activity against mouse advanced Lewis lung carcinoma allografted in ip dosed BDF1 mouse assessed as complete regression of established tumor administered as single dose on day 6 or 7 post-tumor implantation; assay type: functional, organism-based
How it was run: (§3)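 BDF1 mice (C57Blk/6 × DBA/2) implanted sc by trocar with Lewis lung tumor fragments of about 40 mg, taken only from bacteriologically sterile donor tumors. Mice bearing tumors of about 400 mg (day 6-7) were selected. Each received a single ip dose on day 7, at or below the LD10 in normal mice. Groups were of 10 mice. Tumor weight was taken from calipers as w = ab²/2, measured at least twice weekly. Matched non-tumor mice served as toxicity controls.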

[5] = Antitumor activity against mouse advanced Lewis lung carcinoma allografted in BDF1 mouse assessed as increase in host life span at 32 mg/kg, ip administered as single dose on 7th day post-tumor implantation; assay type: functional; settings: route intraperitoneal; how it was run: as §1
[6] = test system: Mus musculus; assay: Antitumor activity against mouse advanced Lewis lung carcinoma allografted in ip dosed BDF1 mouse assessed as disease cure administered as single dose on day 6 or 7 post-tumor implantation; assay type: functional, organism-based; how it was run: as §3
[7] = Antitumor activity against mouse advanced Lewis lung carcinoma allografted in BDF1 mouse assessed as increase in host life span at 48 mg/kg, ip administered as single dose on 7th day post-tumor implantation; assay type: functional; settings: route intraperitoneal; how it was run: as §1
[8] = test system: Mus musculus; assay: Antitumor activity against mouse advanced Lewis lung carcinoma allografted in BDF1 mouse assessed as disease cure at 21 mg/kg, ip administered as single dose on 7th day post-tumor implantation measured for 80 days post-drug treatment; assay type: functional, organism-based; parameters: dose 21 mg/kg; how it was run: as §3
[9] = test system: Mus musculus; assay: Antitumor activity against mouse advanced Lewis lung carcinoma allografted in BDF1 mouse assessed as complete regression of established tumor at 21 mg/kg, ip administered as single dose on 7th day post-tumor implantation; assay type: functional, organism-based; parameters: dose 21 mg/kg; how it was run: as §3
[10] = test system: Mus musculus; assay: Antitumor activity against mouse advanced Lewis lung carcinoma allografted in BDF1 mouse assessed as disease cure at 32 mg/kg, ip administered as single dose on 7th day post-tumor implantation measured for 80 days post-drug treatment; assay type: functional, organism-based; parameters: dose 32 mg/kg; how it was run: as §3
[11] = Antitumor activity against mouse advanced Lewis lung carcinoma allografted in ip dosed BDF1 mouse assessed as increase in host lifespan administered as single dose on day 6 or 7 post-tumor implantation; assay type: functional
How it was run: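 Advanced Lewis lung model: about 40 mg fragments implanted sc by trocar into BDF1 mice, and mice with tumors of about 400 mg (day 6-7) selected. Tumor weight from calipers, w = ab²/2. Agent given as one ip dose in distilled water or physiological saline. Nontumor-bearing mice received matching doses as toxicity controls.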

[12] = Antitumor activity against mouse early Lewis lung carcinoma allografted in BDF1 mouse assessed as time delay in tumor growth at 21 mg/kg, ip administered as single dose on 1 or 2 days post-tumor implantation; assay type: functional; settings: route intraperitoneal
How it was run: (§4)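 BDF1 mice (C57Blk/6 × DBA/2) implanted sc by trocar with ~40 mg Lewis lung tumor fragments from bacteriologically sterile donors. A single ip dose was given on day 1 or 2, as a solution or suspension in water or saline with suspending agent, at ≤0.5 ml. Tumors were measured by caliper at least twice weekly, with weight = ab²/2. Delay was taken as the days for the tumor to reach 1 g.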

[13] = Antitumor activity against mouse early Lewis lung carcinoma allografted in BDF1 mouse assessed as time delay in tumor growth at 48 mg/kg, ip administered as single dose on 1 or 2 days post-tumor implantation; assay type: functional; settings: route intraperitoneal; how it was run: as §4
[14] = Antitumor activity against mouse early Lewis lung carcinoma allografted in BDF1 mouse assessed as increase in host life span at 48 mg/kg, ip administered as single dose on 1 or 2 days post-tumor implantation; assay type: functional; settings: route intraperitoneal; how it was run: as §2
[15] = test system: Mus musculus; assay: Antitumor activity against mouse advanced Lewis lung carcinoma allografted in BDF1 mouse assessed as complete regression of established tumor at 48 mg/kg, ip administered as single dose on 7th day post-tumor implantation; assay type: functional, organism-based; parameters: dose 48 mg/kg; how it was run: as §3
[16] = test system: Mus musculus; assay: Antitumor activity against mouse advanced Lewis lung carcinoma allografted in BDF1 mouse assessed as disease cure at 48 mg/kg, ip administered as single dose on 7th day post-tumor implantation measured for 80 days post-drug treatment; assay type: functional, organism-based; parameters: dose 48 mg/kg; how it was run: as §3
[17] = Antitumor activity against mouse early Lewis lung carcinoma allografted in ip dosed BDF1 mouse assessed as disease cure administered as single dose on 1 or 2 days post-tumor implantation measured for 80 days post-drug treatment; assay type: functional
How it was run: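 BDF1 mice implanted sc by trocar with ~40 mg Lewis lung fragments from sterile donor tumors. A single ip dose was given on day 1 or 2 after implant, in water or saline vehicle. Cures were scored in animals observed for at least 80 days after treatment. Drug-toxicity controls were matched non-tumor-bearing mice monitored for body weight and deaths.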

[18] = Antitumor activity against mouse early Lewis lung carcinoma allografted in BDF1 mouse assessed as increase in host life span at 113 mg/kg, ip administered as single dose on 1 or 2 days post-tumor implantation; assay type: functional; settings: route intraperitoneal
How it was run: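 Early disease: BDF1 mice carrying sc trocar implants of about 40 mg Lewis lung fragments. One ip dose given on day 1 or 2 after implant, in distilled water or saline, at ≤0.5 ml. Endpoints were % increase in life-span of dying animals and delay in days for the primary tumor to reach 1 g. Untreated controls served as reference.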

[19] = Antitumor activity against mouse early Lewis lung carcinoma allografted in BDF1 mouse assessed as time delay in tumor growth at 113 mg/kg, ip administered as single dose on 1 or 2 days post-tumor implantation; assay type: functional; settings: route intraperitoneal
How it was run: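 Sc trocar implants of about 40 mg Lewis lung fragments in BDF1 mice. A single ip injection was given on day 1 or 2, in water or physiological saline, at ≤0.5 ml. Tumor size came from caliper length and width as w = ab²/2, measured at least twice weekly. Growth delay is the extra days taken to reach 1 g, compared with untreated controls.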

[20] = Antitumor activity against mouse early Lewis lung carcinoma allografted in BDF1 mouse assessed as time delay in tumor growth at 50 mg/kg, ip administered as single dose on 1 or 2 days post-tumor implantation; assay type: functional; settings: route intraperitoneal; how it was run: as §4
[21] = Antitumor activity against mouse early Lewis lung carcinoma allografted in BDF1 mouse assessed as increase in host life span at 50 mg/kg, ip administered as single dose on 1 or 2 days post-tumor implantation; assay type: functional; settings: route intraperitoneal; how it was run: as §2
[22] = Ratio of ED50 for antitumor activity against mouse L1210 cells allografted in ip dosed mouse to LD10 for mouse
[23] = test system: L1210; assay: Antitumor activity against mouse L1210 cells allografted in ip dosed mouse assessed as disease cure administered as single dose; assay type: functional, organism-based
[24] = Antitumor activity against mouse early Lewis lung carcinoma allografted in BDF1 mouse assessed as increase in host life span at 30 mg/kg, ip administered as single dose on 1 or 2 days post-tumor implantation; assay type: functional; settings: route intraperitoneal; how it was run: as §2
[25] = Antitumor activity against mouse early Lewis lung carcinoma allografted in BDF1 mouse assessed as time delay in tumor growth at 45 mg/kg, ip administered as single dose on 1 or 2 days post-tumor implantation; assay type: functional; settings: route intraperitoneal; how it was run: as §4
[26] = Antitumor activity against mouse early Lewis lung carcinoma allografted in BDF1 mouse assessed as increase in host life span at 45 mg/kg, ip administered as single dose on 1 or 2 days post-tumor implantation; assay type: functional; settings: route intraperitoneal; how it was run: as §2
[27] = Antitumor activity against mouse early Lewis lung carcinoma allografted in BDF1 mouse assessed as time delay in tumor growth at 30 mg/kg, ip administered as single dose on 1 or 2 days post-tumor implantation; assay type: functional; settings: route intraperitoneal; how it was run: as §4

CC(=O)OC[C@H]1CC[C@H](NC(=O)N(CCF)N=O)CC1
inhibition [1]: inactive
ILS at 21 mg/kg [2]: 24%
ILS at 21 mg/kg [3]: 26%
inhibition [4]: inactive
ILS at 32 mg/kg [5]: 13%
Activity [6]: inactive
ILS at 48 mg/kg [7]: 26%
Activity [8]: inactive
inhibition [9]: inactive
Activity [10]: inactive
ILS [11]: >25%
Time [12]: 1.3 days
Time [13]: 12 days
ILS at 48 mg/kg [14]: 7%
inhibition [15]: inactive
Activity [16]: inactive

C[C@@H]1CCC[C@@H](NC(=O)N(CCCl)N=O)C1 (relative stereo)
inhibition [4]: inactive
Activity [17]: 10%
ILS at 113 mg/kg [18]: 50%
Time [19]: 6.1 days
ILS [11]: <25%
Time [20]: 4 days
ILS at 50 mg/kg [21]: 47%
Ratio [22]: 0.4

O=NN(CCCl)C(=O)N[C@H]1CC[C@@H](O)CC1
Activity [23]: inactive
ILS at 30 mg/kg [24]: 92%
inhibition [4]: inactive
Activity [17]: 10%
Time [25]: 18 days
ILS [11]: <25%
ILS at 45 mg/kg [26]: 110%
Time [27]: 5.1 days
